This note sets out measurements from ChEMBL document CHEMBL1149232, “An aminomethylpyrimidine DPP-IV inhibitor with improved properties” (Bioorg Med Chem Lett, 2004).

The nature of series [1]: Octanol water partition coefficient was determined at pH 7.4. Type of series: physicochemical.
A further series concerns the target Cytochrome P450 3A4 (Homo sapiens, UniProt P08684). Kind of series: Inhibition of human liver microsome Cytochrome P3A4. Format: microsomes. Summed up: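 CYP3A4 inhibition was measured by a published fluorometric method using BFC as the substrate.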
In general terms: Microsomes from liver hold many membrane-bound enzymes, among them those of drug oxidation.

pIC50: −log10 of the molar value.

Sequence of Cytochrome P450 3A4 (P08684 whole entry): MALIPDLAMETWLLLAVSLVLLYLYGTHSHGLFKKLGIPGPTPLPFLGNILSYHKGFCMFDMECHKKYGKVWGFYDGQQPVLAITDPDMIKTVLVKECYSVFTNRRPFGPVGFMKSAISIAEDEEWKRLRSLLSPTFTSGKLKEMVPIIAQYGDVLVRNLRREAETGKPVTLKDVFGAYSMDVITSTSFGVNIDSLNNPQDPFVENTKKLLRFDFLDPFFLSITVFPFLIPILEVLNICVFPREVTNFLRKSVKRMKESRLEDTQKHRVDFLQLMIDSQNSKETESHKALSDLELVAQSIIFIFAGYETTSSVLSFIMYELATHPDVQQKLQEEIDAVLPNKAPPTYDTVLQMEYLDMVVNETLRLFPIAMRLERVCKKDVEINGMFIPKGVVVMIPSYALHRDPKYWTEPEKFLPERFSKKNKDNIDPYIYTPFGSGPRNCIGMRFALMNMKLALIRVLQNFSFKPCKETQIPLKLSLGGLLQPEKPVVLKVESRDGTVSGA

Consider `NCc1c(N)nc(N)nc1-c1ccc(Cl)cc1Cl`, for which, in series [1], the log distribution coefficient (logD) (commonly lipophilicity at a set pH, counting ionised and neutral species) turned out to be 0.4.
For the compound `NCc1c(N)nc(-c2ccccc2)nc1-c1ccc(Cl)cc1Cl`, the logD in series [1] is 3. In addition, the pIC50 – broadly, −log10 of the IC50, conventionally taken in molar units – at Cytochrome P450 3A4 is 5.27.
Compound `COc1nc(N)c(CN)c(-c2ccc(Cl)cc2Cl)n1` yielded a logD in series [1] of 1.6.
Still for that read-out and setting: the same measure for `Cc1nc(N)c(CN)c(-c2ccc(Cl)cc2Cl)n1`: 1.4.
